Laboratory results from ChEMBL document CHEMBL1926550, “Synthesis and antibacterial activity of naphthyridone derivatives containing mono/difluoro-methyloxime pyrrolidine scaffolds” (2012).
Converted amounts (≈) assume the structure as drawn.

Columns and labels:
Format in all cases: functional
Escherichia coli [1] = assay: Antibacterial activity against Escherichia coli 10-1 after 18 hrs by two fold serial dilution method; conditions: 10-1, 18 h
In short: (§1)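 Agar two-fold serial dilution in melted Mueller-Hinton agar, final concentrations 128 down to 0.008 μg/mL. Plates inoculated with 10⁴ cfu and incubated at 35 °C for 18 h. MIC taken as the lowest concentration giving no visible growth on the plate.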

Escherichia coli [2] = assay: Antibacterial activity against Escherichia coli 10-2 after 18 hrs by two fold serial dilution method; conditions: 10-2, 18 h; in short: as §1
Escherichia coli [3] = assay: Antibacterial activity against Escherichia coli 10-3 after 18 hrs by two fold serial dilution method; conditions: 10-3, 18 h; in short: as §1
Klebsiella pneumoniae [4] = assay: Antibacterial activity against Klebsiella pneumoniae 09-2 after 18 hrs by two fold serial dilution method; conditions: 09-2, 18 h; in short: as §1
Klebsiella pneumoniae [5] = assay: Antibacterial activity against Klebsiella pneumoniae 10-1 after 18 hrs by two fold serial dilution method; conditions: 10-1, 18 h; in short: as §1
Klebsiella pneumoniae [6] = assay: Antibacterial activity against Klebsiella pneumoniae 10-3 after 18 hrs by two fold serial dilution method; conditions: 10-3, 18 h; in short: as §1
Pseudomonas aeruginosa [7] = assay: Antibacterial activity against Pseudomonas aeruginosa ATCC 27853 after 18 hrs by two fold serial dilution method; conditions: ATCC 27853, 18 h; in short: as §1
Pseudomonas aeruginosa [8] = assay: Antibacterial activity against Pseudomonas aeruginosa 10-1 after 18 hrs by two fold serial dilution method; conditions: 10-1, 18 h; in short: as §1
Pseudomonas aeruginosa [9] = assay: Antibacterial activity against Pseudomonas aeruginosa 10-2 after 18 hrs by two fold serial dilution method; conditions: 10-2, 18 h; in short: as §1
Pseudomonas aeruginosa [10] = assay: Antibacterial activity against Pseudomonas aeruginosa 10-3 after 18 hrs by two fold serial dilution method; conditions: 10-3, 18 h; in short: as §1
Staphylococcus aureus [11] = assay: Ratio of ciprofloxacin MIC to compound MIC for methicillin-resistant Staphylococcus aureus 10-2
Staphylococcus aureus [12] = assay: Ratio of gemifloxacin MIC to compound MIC for methicillin-resistant Staphylococcus aureus 10-2
Staphylococcus aureus [13] = assay: Ratio of moxifloxacin MIC to compound MIC for methicillin-resistant Staphylococcus aureus 10-2
Enterococcus faecalis [14] = assay: Ratio of ciprofloxacin MIC to compound MIC for Enterococcus faecalis 09-2
Enterococcus faecalis [15] = assay: Ratio of gemifloxacin MIC to compound MIC for Enterococcus faecalis 09-2
Enterococcus faecalis [16] = assay: Ratio of moxifloxacin MIC to compound MIC for Enterococcus faecalis 09-2
Enterococcus faecium [17] = assay: Antibacterial activity against Enterococcus faecium 09-1 after 18 hrs by two fold serial dilution method; conditions: 09-1, 18 h; in short: as §1
Staphylococcus aureus [18] = assay: Antibacterial activity against Staphylococcus aureus ATCC 25923 after 18 hrs by two fold serial dilution method; conditions: ATCC 25923, 18 h; in short: as §1
Staphylococcus aureus [19] = assay: Antibacterial activity against methicillin-resistant Staphylococcus aureus 10-1 after 18 hrs by two fold serial dilution method; conditions: 10-1, 18 h
In short: (§2)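 Agar two-fold serial dilution in melted Mueller-Hinton agar, 128 to 0.008 μg/mL. Plates inoculated with 10⁴ cfu, incubated 35 °C for 18 h. MIC taken as lowest concentration giving no visible growth on the plate.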

Staphylococcus aureus [20] = assay: Antibacterial activity against methicillin-resistant Staphylococcus aureus 10-2 after 18 hrs by two fold serial dilution method; conditions: 10-2, 18 h; in short: as §2
Staphylococcus aureus [21] = assay: Antibacterial activity against methicillin-resistant Staphylococcus aureus 10-3 after 18 hrs by two fold serial dilution method; conditions: 10-3, 18 h; in short: as §2
Staphylococcus aureus [22] = assay: Antibacterial activity against methicillin-resistant Staphylococcus aureus 10-4 after 18 hrs by two fold serial dilution method; conditions: 10-4, 18 h; in short: as §2
Staphylococcus aureus [23] = assay: Antibacterial activity against methicillin-sensitive Staphylococcus aureus 10-1 after 18 hrs by two fold serial dilution method; conditions: 10-1, 18 h; in short: as §1
Staphylococcus aureus [24] = assay: Antibacterial activity against methicillin-sensitive Staphylococcus aureus 10-2 after 18 hrs by two fold serial dilution method; conditions: 10-2, 18 h; in short: as §1
Staphylococcus aureus [25] = assay: Antibacterial activity against methicillin-sensitive Staphylococcus aureus 10-3 after 18 hrs by two fold serial dilution method; conditions: 10-3, 18 h; in short: as §1
Staphylococcus aureus [26] = assay: Antibacterial activity against methicillin-sensitive Staphylococcus aureus 10-4 after 18 hrs by two fold serial dilution method; conditions: 10-4, 18 h; in short: as §1
Staphylococcus aureus [27] = assay: Antibacterial activity against methicillin-sensitive Staphylococcus aureus 10-5 after 18 hrs by two fold serial dilution method; conditions: 10-5, 18 h; in short: as §1
Staphylococcus aureus [28] = assay: Antibacterial activity against methicillin-sensitive Staphylococcus aureus 10-6 after 18 hrs by two fold serial dilution method; conditions: 10-6, 18 h; in short: as §1
[29] = system: Staphylococcus epidermidis; assay: Antibacterial activity against methicillin-resistant Staphylococcus epidermidis 10-1 after 18 hrs by two fold serial dilution method; conditions: 10-1, 18 h; in short: as §2
[30] = system: Staphylococcus epidermidis; assay: Antibacterial activity against methicillin-resistant Staphylococcus epidermidis 10-2 after 18 hrs by two fold serial dilution method; conditions: 10-2, 18 h; in short: as §2
[31] = system: Staphylococcus epidermidis; assay: Antibacterial activity against methicillin-sensitive Staphylococcus epidermidis 10-1 after 18 hrs by two fold serial dilution method; conditions: 10-1, 18 h; in short: as §1
[32] = system: Staphylococcus epidermidis; assay: Antibacterial activity against methicillin-sensitive Staphylococcus epidermidis 10-2 after 18 hrs by two fold serial dilution method; conditions: 10-2, 18 h; in short: as §1
Streptococcus pneumoniae = assay: Antibacterial activity against Streptococcus pneumoniae 10-1 after 18 hrs by two fold serial dilution method; conditions: 10-1, 18 h; in short: as §1
Enterococcus faecium [33] = assay: Antibacterial activity against Enterococcus faecium 09-2 after 18 hrs by two fold serial dilution method; conditions: 09-2, 18 h; in short: as §1
Enterococcus faecium [34] = assay: Antibacterial activity against Enterococcus faecium 09-3 after 18 hrs by two fold serial dilution method; conditions: 09-3, 18 h; in short: as §1
Enterococcus faecium [35] = assay: Antibacterial activity against Enterococcus faecium 09-4 after 18 hrs by two fold serial dilution method; conditions: 09-4, 18 h; in short: as §1
Enterococcus faecium [36] = assay: Antibacterial activity against Enterococcus faecium 09-5 after 18 hrs by two fold serial dilution method; conditions: 09-5, 18 h; in short: as §1
Enterococcus faecium [37] = assay: Antibacterial activity against Enterococcus faecium 09-6 after 18 hrs by two fold serial dilution method; conditions: 09-6, 18 h; in short: as §1
Enterococcus faecalis [38] = assay: Antibacterial activity against Enterococcus faecalis 09-1 after 18 hrs by two fold serial dilution method; conditions: 09-1, 18 h; in short: as §1
Enterococcus faecalis [39] = assay: Antibacterial activity against Enterococcus faecalis 09-2 after 18 hrs by two fold serial dilution method; conditions: 09-2, 18 h; in short: as §1
Escherichia coli [40] = assay: Antibacterial activity against Escherichia coli ATCC 25922 after 18 hrs by two fold serial dilution method; conditions: ATCC 25922, 18 h; in short: as §1
Escherichia coli [41] = assay: Antibacterial activity against Escherichia coli 09-1 after 18 hrs by two fold serial dilution method; conditions: 09-1, 18 h; in short: as §1
Escherichia coli [42] = assay: Antibacterial activity against Escherichia coli 09-2 after 18 hrs by two fold serial dilution method; conditions: 09-2, 18 h; in short: as §1
Escherichia coli [43] = assay: Antibacterial activity against Escherichia coli 09-3 after 18 hrs by two fold serial dilution method; conditions: 09-3, 18 h; in short: as §1

For `CC1(CN)CN(c2nc3c(cc2F)c(=O)c(C(=O)O)cn3C2CC2)C/C1=N\OCF` (racemic), the MIC (Escherichia coli [1]) was 64 µg/mL (≈ 152 µM), the MIC (Escherichia coli [2]) was 0.125 µg/mL (≈ 0.297 µM) and the MIC (Escherichia coli [3]) was 32 µg/mL (≈ 75.9 µM). For the same molecule, the MIC (Klebsiella pneumoniae [4]) was 128 µg/mL (≈ 304 µM), the MIC (Klebsiella pneumoniae [5]) was 0.015 µg/mL (≈ 0.0356 µM) and the MIC (Klebsiella pneumoniae [6]) was 0.125 µg/mL (≈ 0.297 µM). The MIC (Pseudomonas aeruginosa [7]) was 0.125 µg/mL (≈ 0.297 µM), the MIC (Pseudomonas aeruginosa [8]) was 0.008 µg/mL (≈ 0.019 µM) and the MIC (Pseudomonas aeruginosa [9]) was 16 µg/mL (≈ 38 µM). For the same molecule, the MIC (Pseudomonas aeruginosa [10]) was 4 µg/mL (≈ 9.49 µM), the Ratio (Staphylococcus aureus [11]) was 64 and the Ratio (Staphylococcus aureus [12]) was 2. The Ratio (Staphylococcus aureus [13]) was 32, the Ratio (Enterococcus faecalis [14]) was 64 and the Ratio (Enterococcus faecalis [15]) was 4. It also gave a Ratio (Enterococcus faecalis [16]) of 16, an MIC (Enterococcus faecium [17]) of 16 µg/mL (≈ 38 µM) and an MIC (Staphylococcus aureus [18]) of 0.008 µg/mL (≈ 0.019 µM). It also gave an MIC (Staphylococcus aureus [19]) of 4 µg/mL (≈ 9.49 µM), an MIC (Staphylococcus aureus [20]) of 0.25 µg/mL (≈ 0.593 µM) and an MIC (Staphylococcus aureus [21]) of 4 µg/mL (≈ 9.49 µM). The MIC (Staphylococcus aureus [22]) was 4 µg/mL (≈ 9.49 µM), the MIC (Staphylococcus aureus [23]) was 0.06 µg/mL (≈ 0.142 µM) and the MIC (Staphylococcus aureus [24]) was 1 µg/mL (≈ 2.37 µM). For the same molecule, the MIC (Staphylococcus aureus [25]) was 0.25 µg/mL (≈ 0.593 µM), the MIC (Staphylococcus aureus [26]) was 0.06 µg/mL (≈ 0.142 µM) and the MIC (Staphylococcus aureus [27]) was 0.03 µg/mL (≈ 0.0712 µM). It also gave an MIC (Staphylococcus aureus [28]) of 0.125 µg/mL (≈ 0.297 µM), an MIC [29] of 1 µg/mL (≈ 2.37 µM) and an MIC [30] of 0.5 µg/mL (≈ 1.19 µM). It also gave an MIC [31] of 8 µg/mL (≈ 19 µM), an MIC [32] of 64 µg/mL (≈ 152 µM) and an MIC (Streptococcus pneumoniae) of 0.5 µg/mL (≈ 1.19 µM). It also gave an MIC (Enterococcus faecium [33]) of 16 µg/mL (≈ 38 µM), an MIC (Enterococcus faecium [34]) of 8 µg/mL (≈ 19 µM) and an MIC (Enterococcus faecium [35]) of 0.06 µg/mL (≈ 0.142 µM). It also gave an MIC (Enterococcus faecium [36]) of 16 µg/mL (≈ 38 µM), an MIC (Enterococcus faecium [37]) of 0.06 µg/mL (≈ 0.142 µM) and an MIC (Enterococcus faecalis [38]) of 4 µg/mL (≈ 9.49 µM). For the same molecule, the MIC (Enterococcus faecalis [39]) was 1 µg/mL (≈ 2.37 µM), the MIC (Escherichia coli [40]) was 0.008 µg/mL (≈ 0.019 µM) and the MIC (Escherichia coli [41]) was 64 µg/mL (≈ 152 µM). The MIC (Escherichia coli [42]) was > 128 µg/mL and the MIC (Escherichia coli [43]) was 32 µg/mL (≈ 75.9 µM).
